Tests used:
Conditions in all cases: stereoisomer not certain
UniProt Q9WVD9 = target: UniProt Q9WVD9
Method in brief: (§1)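 Transient luciferase assays in mammalian cell lines were common, though methods varied by source. The values come from published papers and their supplementary material, with extra details from the original authors when needed. Responsive refers to a measured signal the original authors judged statistically different from baseline, and non-responsive (inactive) to the remainder.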

UniProt Q9WVN5 = target: T1, UniProt Q9WVN5
T1 sequence (whole entry): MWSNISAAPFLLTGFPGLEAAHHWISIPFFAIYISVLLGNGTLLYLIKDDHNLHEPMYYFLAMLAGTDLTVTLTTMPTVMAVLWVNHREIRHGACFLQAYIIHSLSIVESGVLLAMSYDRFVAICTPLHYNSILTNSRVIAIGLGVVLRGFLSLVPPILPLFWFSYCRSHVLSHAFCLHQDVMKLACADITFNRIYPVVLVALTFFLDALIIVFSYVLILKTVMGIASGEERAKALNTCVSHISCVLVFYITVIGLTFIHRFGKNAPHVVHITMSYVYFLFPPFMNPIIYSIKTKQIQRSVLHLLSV
Method in brief: as §1

UniProt Q9WVD7 = target: UniProt Q9WVD7
Method in brief: as §1
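Further: active if original authors judged signal statistically different from baseline.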

Sequence of UniProt Q9WVD9 (Q9WVD9 as listed by the source): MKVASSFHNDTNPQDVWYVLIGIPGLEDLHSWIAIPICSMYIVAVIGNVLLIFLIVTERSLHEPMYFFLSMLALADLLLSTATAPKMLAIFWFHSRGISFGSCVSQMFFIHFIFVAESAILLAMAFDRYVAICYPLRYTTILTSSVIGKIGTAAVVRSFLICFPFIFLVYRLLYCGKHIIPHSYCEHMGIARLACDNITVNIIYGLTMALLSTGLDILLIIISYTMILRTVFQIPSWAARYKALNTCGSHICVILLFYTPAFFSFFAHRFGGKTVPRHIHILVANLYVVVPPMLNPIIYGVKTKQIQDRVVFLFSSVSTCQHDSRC
Sequence of UniProt Q9WVD7 (Q9WVD7 as listed by the source): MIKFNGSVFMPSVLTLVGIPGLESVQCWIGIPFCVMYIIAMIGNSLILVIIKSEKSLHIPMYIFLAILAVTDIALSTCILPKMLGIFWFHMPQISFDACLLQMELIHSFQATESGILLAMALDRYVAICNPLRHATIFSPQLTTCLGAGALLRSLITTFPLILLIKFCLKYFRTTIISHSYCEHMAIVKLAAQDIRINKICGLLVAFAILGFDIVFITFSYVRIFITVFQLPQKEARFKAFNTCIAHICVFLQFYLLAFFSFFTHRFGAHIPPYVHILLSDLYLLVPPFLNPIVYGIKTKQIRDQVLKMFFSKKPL

Compound | odorant receptor agonist call (UniProt Q9WVD9) | odorant receptor agonist call (UniProt Q9WVN5) | odorant receptor agonist call (UniProt Q9WVD7)
C=CCOC(=O)Cc1ccccc1 | inactive | active | 
C=CCc1ccccc1 | inactive | inactive | 
O=c1cc(O)c2ccccc2o1 | inactive | inactive | 
O=C(O)CCCCCCCBr |  |  | active
CCC1CCC(=O)O1 (centres undefined) | inactive | inactive | 

Reference: the M2OR odorant receptor database
